# Assay results reported in ChEMBL document CHEMBL4689842, “EUbOPEN Chemogenomics Library wave 1” (2021).
# Tested on: U2OS
# Experiment: Multiplex assay against U2OS
# Type: toxicity, cell-based
# Details: human
# Method in brief: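 Hoechst33342, BioTracker Green Microtubule Cytoskeleton Dye, MitoTracker Red and Annexin V Alexa Fluor 680 were added to live cells at seeding, and imaging on a CQ1 microscope at 37°C and 5% CO2 followed compound addition. Gating by CellPathfinder machine learning separated cells into Hoechst high-intensity objects or normal cells, then normal cells into healthy, pyknosed or fragmented nuclei, then pyknosed cells into mitotic or apoptotic. Per cents of healthy-nucleus cells are reported for the tubulin, mitochondrial-mass and membrane-permeability phenotypes.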
# [1] = 12 h, 1 µM, compound concentration 1 uM, replicate 1
# [2] = 12 h, 1 µM, compound concentration 1 uM, replicate 2
# [3] = 12 h, 10 µM, compound concentration 10 uM, replicate 1
# [4] = 12 h, 10 µM, compound concentration 10 uM, replicate 2
# [5] = 24 h, 1 µM, compound concentration 1 uM, replicate 1
# [6] = 24 h, 1 µM, compound concentration 1 uM, replicate 2
# [7] = 24 h, 10 µM, compound concentration 10 uM, replicate 1
# [8] = 24 h, 10 µM, compound concentration 10 uM, replicate 2
# [9] = 48 h, 1 µM, compound concentration 1 uM, replicate 1
# [10] = 48 h, 1 µM, compound concentration 1 uM, replicate 2
# [11] = 48 h, 10 µM, compound concentration 10 uM, replicate 1
# [12] = 48 h, 10 µM, compound concentration 10 uM, replicate 2
smiles,measurement,setting,value
NC(=O)c1cccc(-c2cc(Nc3ccc(OC(F)(F)F)cc3)ncn2)c1,Population Apoptotic (%),[1],27%
same,Population Fragmented Nuclei (%),[1],5%
same,Population Healthy Nuclei (%),[1],89%
same,Population Hoechst High Intensity Objects (%),[1],1%
same,Population Membrane Permeable-Phenotype (%),[1],8%
same,Population Mitochondria Different-Phenotype (%),[1],24%
same,Population Mitotic Cells (%),[1],72%
same,Population Normal (%),[1],98%
same,Population Pyknosed Nuclei (%),[1],5%
same,Population Tubulin-Different-Phenotype (%),[1],25%
same,Total Cell Count,[1],640
same,Population Apoptotic (%),[2],0%
same,Population Fragmented Nuclei (%),[2],16%
same,Population Healthy Nuclei (%),[2],81%
same,Population Hoechst High Intensity Objects (%),[2],16%
same,Population Membrane Permeable-Phenotype (%),[2],13%
same,Population Mitochondria Different-Phenotype (%),[2],36%
same,Population Mitotic Cells (%),[2],100%
same,Population Normal (%),[2],84%
same,Population Pyknosed Nuclei (%),[2],1%
same,Population Tubulin-Different-Phenotype (%),[2],29%
same,Total Cell Count,[2],738
same,Population Apoptotic (%),[3],56%
same,Population Fragmented Nuclei (%),[3],5%
same,Population Healthy Nuclei (%),[3],86%
same,Population Hoechst High Intensity Objects (%),[3],3%
same,Population Membrane Permeable-Phenotype (%),[3],7%
same,Population Mitochondria Different-Phenotype (%),[3],26%
same,Population Mitotic Cells (%),[3],43%
same,Population Normal (%),[3],96%
same,Population Tubulin-Different-Phenotype (%),[3],16%
same,Total Cell Count,[3],201
same,Population Apoptotic (%),[4],45%
same,Population Fragmented Nuclei (%),[4],4%
same,Population Healthy Nuclei (%),[4],87%
same,Population Hoechst High Intensity Objects (%),[4],9%
same,Population Membrane Permeable-Phenotype (%),[4],12%
same,Population Mitochondria Different-Phenotype (%),[4],24%
same,Population Mitotic Cells (%),[4],54%
same,Population Normal (%),[4],90%
same,Population Pyknosed Nuclei (%),[4],8%
same,Population Tubulin-Different-Phenotype (%),[4],13%
same,Total Cell Count,[4],125
same,Population Apoptotic (%),[5],27%
same,Population Fragmented Nuclei (%),[5],2%
same,Population Healthy Nuclei (%),[5],93%
same,Population Hoechst High Intensity Objects (%),[5],0%
same,Population Membrane Permeable-Phenotype (%),[5],3%
same,Population Mitochondria Different-Phenotype (%),[5],23%
same,Population Mitotic Cells (%),[5],72%
same,Population Normal (%),[5],99%
same,Population Tubulin-Different-Phenotype (%),[5],31%
same,Total Cell Count,[5],576
same,Population Apoptotic (%),[6],20%
same,Population Fragmented Nuclei (%),[6],8%
same,Population Healthy Nuclei (%),[6],87%
same,Population Hoechst High Intensity Objects (%),[6],6%
same,Population Membrane Permeable-Phenotype (%),[6],14%
same,Population Mitochondria Different-Phenotype (%),[6],42%
same,Population Mitotic Cells (%),[6],80%
same,Population Normal (%),[6],93%
same,Population Pyknosed Nuclei (%),[6],3%
same,Population Tubulin-Different-Phenotype (%),[6],44%
same,Total Cell Count,[6],747
same,Population Apoptotic (%),[7],16%
same,Population Fragmented Nuclei (%),[7],6%
same,Population Healthy Nuclei (%),[7],90%
same,Population Hoechst High Intensity Objects (%),[7],0%
same,Population Membrane Permeable-Phenotype (%),[7],5%
same,Population Mitochondria Different-Phenotype (%),[7],19%
same,Population Mitotic Cells (%),[7],83%
same,Population Normal (%),[7],99%
same,Population Pyknosed Nuclei (%),[7],4%
same,Population Tubulin-Different-Phenotype (%),[7],20%
same,Total Cell Count,[7],281
same,Population Apoptotic (%),[8],14%
same,Population Fragmented Nuclei (%),[8],4%
same,Population Healthy Nuclei (%),[8],88%
same,Population Hoechst High Intensity Objects (%),[8],7%
same,Population Membrane Permeable-Phenotype (%),[8],8%
same,Population Mitochondria Different-Phenotype (%),[8],25%
same,Population Mitotic Cells (%),[8],85%
same,Population Normal (%),[8],92%
same,Population Pyknosed Nuclei (%),[8],7%
same,Population Tubulin-Different-Phenotype (%),[8],19%
same,Total Cell Count,[8],145
O=C(Nc1ccc(Cl)cc1)Nc1cccc(-c2cccc(N3CCCC3)n2)c1,Population Apoptotic (%),[1],44%
same,Population Fragmented Nuclei (%),[1],11%
same,Population Healthy Nuclei (%),[1],79%
same,Population Hoechst High Intensity Objects (%),[1],10%
same,Population Membrane Permeable-Phenotype (%),[1],7%
same,Population Mitochondria Different-Phenotype (%),[1],7%
same,Population Mitotic Cells (%),[1],55%
same,Population Normal (%),[1],89%
same,Population Pyknosed Nuclei (%),[1],9%
same,Population Tubulin-Different-Phenotype (%),[1],7%
same,Total Cell Count,[1],158
same,Population Apoptotic (%),[2],25%
same,Population Fragmented Nuclei (%),[2],17%
same,Population Healthy Nuclei (%),[2],76%
same,Population Hoechst High Intensity Objects (%),[2],7%
same,Population Membrane Permeable-Phenotype (%),[2],10%
same,Population Mitochondria Different-Phenotype (%),[2],8%
same,Population Mitotic Cells (%),[2],75%
same,Population Normal (%),[2],92%
same,Population Pyknosed Nuclei (%),[2],6%
same,Population Tubulin-Different-Phenotype (%),[2],12%
same,Total Cell Count,[2],83
same,Population Apoptotic (%),[3],58%
same,Population Fragmented Nuclei (%),[3],10%
same,Population Healthy Nuclei (%),[3],65%
same,Population Hoechst High Intensity Objects (%),[3],10%
same,Population Membrane Permeable-Phenotype (%),[3],80%
same,Population Mitochondria Different-Phenotype (%),[3],12%
same,Population Mitotic Cells (%),[3],41%
same,Population Normal (%),[3],89%
same,Population Pyknosed Nuclei (%),[3],24%
same,Population Tubulin-Different-Phenotype (%),[3],82%
same,Total Cell Count,[3],109
same,Population Apoptotic (%),[4],72%
same,Population Fragmented Nuclei (%),[4],3%
same,Population Healthy Nuclei (%),[4],78%
same,Population Hoechst High Intensity Objects (%),[4],7%
same,Population Membrane Permeable-Phenotype (%),[4],69%
same,Population Mitochondria Different-Phenotype (%),[4],7%
same,Population Mitotic Cells (%),[4],27%
same,Population Normal (%),[4],92%
same,Population Pyknosed Nuclei (%),[4],17%
same,Population Tubulin-Different-Phenotype (%),[4],74%
same,Total Cell Count,[4],69
same,Population Apoptotic (%),[5],41%
same,Population Fragmented Nuclei (%),[5],6%
same,Population Healthy Nuclei (%),[5],83%
same,Population Membrane Permeable-Phenotype (%),[5],5%
same,Population Mitotic Cells (%),[5],58%
same,Population Pyknosed Nuclei (%),[5],9%
same,Population Tubulin-Different-Phenotype (%),[5],3%
same,Population Apoptotic (%),[6],20%
same,Population Fragmented Nuclei (%),[6],18%
same,Population Healthy Nuclei (%),[6],75%
same,Population Hoechst High Intensity Objects (%),[6],6%
same,Population Membrane Permeable-Phenotype (%),[6],7%
same,Population Mitochondria Different-Phenotype (%),[6],3%
same,Population Mitotic Cells (%),[6],80%
same,Population Normal (%),[6],93%
same,Population Pyknosed Nuclei (%),[6],6%
same,Population Tubulin-Different-Phenotype (%),[6],12%
same,Total Cell Count,[6],94
same,Population Apoptotic (%),[7],83%
same,Population Fragmented Nuclei (%),[7],17%
same,Population Healthy Nuclei (%),[7],54%
same,Population Hoechst High Intensity Objects (%),[7],21%
same,Population Membrane Permeable-Phenotype (%),[7],53%
same,Population Mitochondria Different-Phenotype (%),[7],13%
same,Population Mitotic Cells (%),[7],16%
same,Population Normal (%),[7],78%
same,Population Pyknosed Nuclei (%),[7],28%
same,Population Tubulin-Different-Phenotype (%),[7],61%
same,Total Cell Count,[7],131
same,Population Apoptotic (%),[8],72%
same,Population Fragmented Nuclei (%),[8],13%
same,Population Hoechst High Intensity Objects (%),[8],25%
same,Population Membrane Permeable-Phenotype (%),[8],46%
same,Population Mitochondria Different-Phenotype (%),[8],15%
same,Population Mitotic Cells (%),[8],27%
same,Population Normal (%),[8],74%
same,Population Pyknosed Nuclei (%),[8],31%
same,Population Tubulin-Different-Phenotype (%),[8],46%
same,Total Cell Count,[8],81
same,Population Apoptotic (%),[9],30%
same,Population Fragmented Nuclei (%),[9],4%
same,Population Healthy Nuclei (%),[9],88%
same,Population Hoechst High Intensity Objects (%),[9],6%
same,Population Membrane Permeable-Phenotype (%),[9],1%
same,Population Mitochondria Different-Phenotype (%),[9],5%
same,Population Mitotic Cells (%),[9],69%
same,Population Normal (%),[9],93%
same,Population Pyknosed Nuclei (%),[9],6%
same,Population Tubulin-Different-Phenotype (%),[9],2%
same,Total Cell Count,[9],245
same,Population Apoptotic (%),[10],50%
same,Population Fragmented Nuclei (%),[10],8%
same,Population Healthy Nuclei (%),[10],83%
same,Population Hoechst High Intensity Objects (%),[10],5%
same,Population Membrane Permeable-Phenotype (%),[10],4%
same,Population Mitochondria Different-Phenotype (%),[10],9%
same,Population Mitotic Cells (%),[10],50%
same,Population Normal (%),[10],94%
same,Population Pyknosed Nuclei (%),[10],7%
same,Population Tubulin-Different-Phenotype (%),[10],12%
same,Total Cell Count,[10],110
same,Population Apoptotic (%),[11],91%
same,Population Fragmented Nuclei (%),[11],21%
same,Population Healthy Nuclei (%),[11],33%
same,Population Hoechst High Intensity Objects (%),[11],31%
same,Population Membrane Permeable-Phenotype (%),[11],31%
same,Population Mitochondria Different-Phenotype (%),[11],29%
same,Population Mitotic Cells (%),[11],8%
same,Population Normal (%),[11],68%
same,Population Pyknosed Nuclei (%),[11],44%
same,Population Tubulin-Different-Phenotype (%),[11],33%
same,Total Cell Count,[11],221
same,Population Apoptotic (%),[12],87%
same,Population Fragmented Nuclei (%),[12],19%
same,Population Healthy Nuclei (%),[12],26%
same,Population Hoechst High Intensity Objects (%),[12],39%
same,Population Membrane Permeable-Phenotype (%),[12],40%
same,Population Mitochondria Different-Phenotype (%),[12],25%
same,Population Mitotic Cells (%),[12],12%
same,Population Normal (%),[12],60%
same,Population Pyknosed Nuclei (%),[12],53%
same,Population Tubulin-Different-Phenotype (%),[12],48%
same,Total Cell Count,[12],108
